Screening results (PubChem)
NadD inh: inhibitors of Staphylococcus aureus NadD; purified NadD enzyme, colorimetric absorbance read-out; inhibition, % at 20 µM; AID 602399; 360,000 tested, 0.78% active; in the data active = inhibition above about 26%
Rpn11 block: inhibitors of human proteasome Rpn11 | human 26S proteasome, Ub4-pepOG fluorescence polarization; 20S core pre-blocked with epoxomicin | O00487 | 360,000 tested, 0.59% active | inhibition, % at 20 µM;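 active = inhibition at 20 µM, scaled to each plate's controls, above about 33%, limit read from the data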
PP1 counter: PP1-alpha (human) inhibition in PP5 counter-screen | 320,000 tested, 0.9% active | AID 2235 | inhibition, % at 6.7 µM | purified PP1alpha, OMFP fluorescence | P62136;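 active = inhibition above the mean inhibition of all tested compounds plus 3 SD, computed separately for each screening campaign, cut at about 15% in these data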
CSN deneddyl inh: inhibitors of human CSN-mediated cullin deneddylation; 360,000 tested, 0.38% active; inhibition, % at 12.5 µM; Q92905; AID 651999; Purified CSN, SCF-Nedd8-OG deneddylation, fluorescence polarization;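 active = pattern-corrected inhibition above about 35%, with an unprinted fluorescence ratio check between 0.5 and 1.5, limit read from the data, passing the limit was not always enough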;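 also: 0% = enzyme with substrate and 100% = substrate without enzyme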
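Test system: purified human Csn5 enzyme expressed in HEK293T cells. Amount: 0.24 nM enzyme. Reagent: SCFSkp2-Nedd8OG substrate at 10 nM final. Schedule: 90 min incubation of compound, enzyme and substrate at room temperature. Detection: fluorescence polarization. Read-out: % inhibition of substrate cleavage by Csn5.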
HNF4A DNA FP: change in binding of human HNF4 alpha to DNA | P41235 | 360,000 tested, 0.3% active | activity change, % at 10 µM | HNF4a-FITC DNA binding, fluorescence polarization, 1 h; in the data active = activity change above about 30%, passing the limit was not always enough
TPT1 inh: C. albicans TPT1 enzyme inhibition; 300,000 tested, 0.81% active; inhibition, % at 5 µM; recombinant caTPT1, FP RNA substrate dephosphorylation;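 active = inhibition above the mean of all tested compounds plus 3 SD, set per screening campaign, cut at about 24% in these data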;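 also: plate controls were DMSO alone for no effect and ferristatin control at 100 nM for full effect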
PP1 confirm: confirmation of human PP1 phosphatase inhibitors. inhibition, % at 6.7 µM. 1,900 tested, 52% active. AID 2358. shares compounds with PP1 counter. purified PP1alpha, OMFP substrate fluorescence;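 active = mean PP1 inhibition above a set limit taken from the earlier primary screen, cut at about 15% in these data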
PP5 inh counter: PP5 phosphatase inhibition, counter-screen for PP1 inhibitors | shares compounds with PP1 counter | purified PP5c, OMFP fluorescence | inhibition, % at 6.7 µM | 1,900 tested, 4% active | AID 2360;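 active = mean PP5 inhibition over triplicate wells above about 9.5% taken from the earlier PP1 screen, limit read from the data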
Rpn11 confirm: confirmation of human proteasome Rpn11 inhibitors; shares compounds with Rpn11 block; purified human 26S proteasome, Ub4-pepOG fluorescence polarization; proteasome pretreated with epoxomicin; inhibition, % at 20 µM; 1,900 tested, 29% active; AID 602318
MMP-2 counter-1: blocks human MMP-2, flagging nonselective RPN11 hits. shares compounds with Rpn11 block. recombinant MMP-2, FRET peptide cleavage fluorescence. inhibition, % at 20 µM. 1,900 tested, 4% active. AID 602330;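 also: human MMP-2 activated beforehand with APMA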
Thrombin inh: counter-screen for RPN11 inhibitors: inhibition of bovine thrombin; bovine thrombin cleavage of Ub4-pepOG, fluorescence polarization; 1,900 tested, 13% active; inhibition, % at 20 µM; shares compounds with Rpn11 block;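 active = mean inhibition at least 40% at 20 µM, or signal 3 deviations below plate average, so some actives read negative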;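 also: plate controls were thrombin with DMSO for no effect and buffer wells lacking thrombin for full effect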
Target sequence (P00735 whole entry, looked up): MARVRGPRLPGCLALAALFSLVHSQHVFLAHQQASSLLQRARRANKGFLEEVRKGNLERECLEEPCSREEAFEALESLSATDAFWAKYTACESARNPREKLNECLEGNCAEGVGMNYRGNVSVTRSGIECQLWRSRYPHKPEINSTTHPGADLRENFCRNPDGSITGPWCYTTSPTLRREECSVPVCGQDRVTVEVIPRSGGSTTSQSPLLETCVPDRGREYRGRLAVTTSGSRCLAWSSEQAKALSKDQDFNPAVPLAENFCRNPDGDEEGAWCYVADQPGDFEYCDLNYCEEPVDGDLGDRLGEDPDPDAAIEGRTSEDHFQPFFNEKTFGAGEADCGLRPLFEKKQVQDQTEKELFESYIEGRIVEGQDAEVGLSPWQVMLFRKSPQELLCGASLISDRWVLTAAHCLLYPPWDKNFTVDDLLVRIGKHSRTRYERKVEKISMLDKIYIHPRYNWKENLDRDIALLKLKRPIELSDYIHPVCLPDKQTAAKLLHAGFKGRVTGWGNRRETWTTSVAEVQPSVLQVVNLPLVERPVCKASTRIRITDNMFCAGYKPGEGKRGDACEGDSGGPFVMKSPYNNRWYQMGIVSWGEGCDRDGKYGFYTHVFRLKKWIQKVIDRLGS
NadD inh conf: NadD (S. aureus) inhibition, single concentration confirmation. shares compounds with NadD inh. purified S. aureus NadD, colorimetric enzyme assay. inhibition, % at 20 µM. 2,000 tested, 13% active; in the data active = inhibition mostly above about 42%, no sharp cut-off; inactive = mostly below about 42%
CSN deneddyl val: Csn5 (human) deneddylation inhibition, single-concentration validation. Csn5 deneddylation of SCF-Nedd8OG, fluorescence polarization, 90 min. inhibition, % at 16.6 µM. shares compounds with CSN deneddyl inh. AID 720654. 540 tested, 62% active; in the data active = inhibition above about 50%;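 also: 0% = DMSO with enzyme and 100% = no enzyme wells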
MMP-2 counter-2: blocks human MMP-2 in a CSN deneddylation counter-screen. recombinant MMP-2, FRET substrate fluorescence, 60 min. inhibition, % at 16.6 µM. shares compounds with CSN deneddyl inh. AID 720655. 540 tested, 33% active;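 active = corrected plate-normalized z-score of 5 or more, or -5 or less, or inhibition of 15% or more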;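 also: plate controls were DMSO wells with enzyme for no effect and buffer wells lacking MMP-2 for full effect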
Thrombin cntr: counter-screen for CSN deneddylation inhibitors: bovine thrombin inhibition; bovine thrombin cleavage of Ub4-pepOG, fluorescence polarization; 540 tested, 49% active; shares compounds with CSN deneddyl inh; AID 720656; inhibition, % at 16.6 µM;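 active = inhibition at or above a set limit, with a fluorescence interference ratio between 0.5 and a set maximum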
Numbers without * were called inactive; / = no result shown; ! = a repeat was not active. A selection: hits, their analogues and other compounds. The true share with any hit is near 2.7%. Rule as the data show it, unless noted: active = inhibition above about 40%; inactive = the rest.

SMILES	NadD inh	Rpn11 block	PP1 counter	CSN deneddyl inh	HNF4A DNA FP	TPT1 inh	PP1 confirm	PP5 inh counter	others
Cc1ccc(N=Cc2c(O)n(-c3ccc(C)cc3)c(=O)[nH]c2=O)cc1	1.8	2.5	-0.5	-3.2	0.5	1.8	/	/
O=C1CC(=O)N(c2ccc(Cl)cc2)C(=O)N1	6.9	18.9	-2.3	13.7	12.0	14.0	/	/
CC(C)c1ccc(-n2c(O)c(/C=N/NC(=O)c3ccncc3)c(=O)[nH]c2=O)cc1	4.4	0.7	0.0	0.7	4.5	8.3	/	/
O=C(O)C1C2CCC(O2)C1C(=O)Nc1ccc(F)c(F)c1 (centres undefined)	-5.7	-10.0	67.8*	0.9	1.1	-0.1	12.8	22.4*
CC1CC(NC(=O)C2C3CCC(O3)C2C(=O)O)CC(C)(C)C1 (centres undefined)	-4.4	-0.7	79.7*	-2.6	-2.7	-2.4	30.3*	47.8*
Cc1cccc(N=Cc2c(O)n(-c3ccccc3C)c(=O)[nH]c2=O)c1	-3.0	2.3	-2.0	-0.5	0.8	2.6	/	/
CN(C)[C@@H]1C(=O)C(C(N)=O)=C(O)[C@@]2(O)C(=O)C3=C(O)c4c(O)cccc4[C@@](C)(O)C3[C@H](O)C12 (some centres undefined)	20.3	/	19.6*	36.6*!	-57.5	-31.4	13.8	11.9*!	CSN deneddyl val=88.8*;MMP-2 counter-2=8.7;Thrombin cntr=13.2
COC1C(OC(=O)c2ccc(C)[nH]2)C(O)C(Oc2ccc3c(O)c(NC(=O)c4ccc(O)c(CC=C(C)C)c4)c(=O)oc3c2Cl)OC1(C)C (centres undefined)	31.4*	16.3	24.5*	-4.1	2.8	-6.1	16.8*	3.8	NadD inh conf=50.4*
CC(=O)c1ccccc1NC(=O)C1C2CCC(O2)C1C(=O)O (centres undefined)	/	/	72.4*	/	/	-1.4	33.3*	39.0*
Clc1ccc(CCC(Cn2ccnc2)Sc2c(Cl)cccc2Cl)cc1 (centres undefined)	20.0	-4.1	33.8*	-2.7	-5.1	-2.7	27.8*	-3.5
Nc1cccc2c1Cc1cc([N+](=O)[O-])ccc1-2	1.2	14.2	/	2.5	4.0	/	/	/
Nc1c(C(=O)OCc2ccccc2)c2nc3ccccc3nc2n1Cc1cccs1	30.2*	7.7	1.3	0.3	-1.4	6.9	/	/	NadD inh conf=23.4
CCCCOC(=O)c1ccccc1C(=O)OCc1ccccc1	-2.0	1.0	4.0	2.4	5.2	/	/	/
O=C(N/N=C/c1c(O)n(C2CCCCC2)c(=S)[nH]c1=O)c1ccccc1O	8.1	49.4*	2.8	3.5	-0.9	6.5	/	/	Rpn11 confirm=52.9*;MMP-2 counter-1=-22.3;Thrombin inh=13.1
